Measurements of several laboratories.

`Nc1c2c(nc3c1C(c1ccc(Cl)c(Cl)c1)c1ccc(OCC(=O)c4ccccc4)cc1O3)CCCC2` (stereo not shown) gave a viability of 45.9% (SH-SY5Y; cell growth or viability, MTT; 25 µM).
For `CCCCCn1cc(C(=O)Nc2cccc3ccccc23)c2ccccc21`, the half-life was 2.21 min (metabolic stability; Sprague-Dawley rat, liver microsomes; 1 µM, pH 7.4).
`COc1cc2c(cc1C(=O)Nc1ccc(C(C)(C)C#N)cc1)CCCCC2` has a CC50 of 94 µM (NHDF; cell growth or viability, ATP luminescence; 24 h).
`COc1ccc(S(=O)(=O)Oc2ccc3c(c2)Oc2nc4c(c(N)c2C3c2cccc(OC)c2)CCCC4)cc1` (stereo not shown) has a viability of 84.3% (SH-SY5Y; cell growth or viability, MTT; 1.6 µM).
For `CN1CCCCC1Cn1cc(C(=O)c2cc([N+](=O)[O-])ccc2I)c2ccccc21` (racemic), the half-life was 13.7 min (metabolic stability; rat, liver microsomes).
With `CCCCNC(=O)Oc1ccc(OCc2ccccc2)cc1` the half-life was 7 min (metabolic stability; male Wistar rat, liver S9; 1 µM, pH 7.4).
The CC50 of `COc1cc2c(cc1C(=O)Nc1ccc(C(C)(C)C)cc1)CCCCC2` is reported as 148 µM (NHDF; cell growth or viability, ATP luminescence; 24 h).
For `CCC[C@@](N)(CO)CCc1ccc(OCCCCCC(C)C)cc1`, the IC50 was greater than 50 µM (Cytochrome P450 2C9 (CYP2C9, Homo sapiens, UniProt P11712); enzyme activity, inhibitor).
The viability of `Nc1c2c(nc3c1C(c1ccc(Cl)c(Cl)c1)c1ccc(OCC(=O)c4ccc(Cl)cc4)cc1O3)CCCC2` (stereo not shown) is reported as 89.5% (SH-SY5Y; cell growth or viability, MTT; 0.4 µM).
`C[C@]12CC[C@H](n3ccnc3)CC1=CC[C@@H]1[C@@H]2CC[C@]2(C)C(n3cnc4ccccc43)=CC[C@@H]12.Cl.Cl` gave an AUC(0-t) of 1870 ng·h/mL (male CD-1 mouse, plasma; intravenous, 1 mg/kg).
The half-life of `CC[C@@H]1CN2CCc3c([nH]c4cccc(OC)c34)[C@H]2C[C@@H]1/C(=C\OC)C(=O)OC` is reported as 11.2 min (mouse Hepatocyte; metabolic stability; hepatocytes).
For `Nc1c2c(nc3c1C(c1cccc([N+](=O)[O-])c1)c1ccc(OS(=O)(=O)c4ccc(F)cc4)cc1O3)CCCC2` (stereo not shown), the viability was 48.8% (SH-SY5Y; cell growth or viability, MTT; 25 µM).
`Cc1cc(C)nc(Nc2ncc(C(=O)NCCc3c(C)[nH]c4ccccc34)cn2)c1` gave a half-life of 22 min (metabolic stability; male Sprague-Dawley rat, hepatocytes; 1 µM).
